A selection: hits, their analogues and other compounds. The true share with any hit is near 1.1%.
NR2E3 ag-1 = activates human NR2E3 receptor; Q9Y5X4; CHO-S Gal4-NCOR/VP16-NR2E3 two-hybrid, luciferase; inhibition of corepressor binding, % at 3.98 µM; actives 0.35% (n = 360,000); AID 602229;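 active means inhibition above the mean of all tested compounds plus 3 SD, cut at about 70% in these data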;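 further: higher means lower luciferase signal from less NR2E3 corepressor binding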
Vif inh = HIV Vif inhibition; actives 0.35% (n = 340,000); inhibition, % at 7.49 µM; HEK293T cells, Vif self-association by quenched fluorescence, imaging, 24 h; in the data active means inhibition above about 50%, passing the limit was not always enough
MT1-MMP act inh = MT1-MMP (human) activation inhibition | AID 651647 | actives 0.061% (n = 360,000) | P50281 | GFP/RFP ratio change, % at 20 µM | HT1080 RFP-PRO-GFP cells, GFP/RFP ratio fluorescence, overnight; percent of plate control window, DMSO zero;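 active means GFP/RFP ratio change of at least 30% with cell ATP level not reduced by more than half and red fluorescence within 50% of control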
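Read-out: GFP/RFP fluorescence ratio; Test system: RFP-PRO-GFP reporter HT1080 cells; Compound dosing: single-point 20 µM compound, 1% DMSO; Times: overnight compound exposure at 37 °C.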
core dimer inh = HCV core protein dimerization inhibition; inhibition, % at 5 µM; actives 0.33% (n = 300,000); TR-FRET GST/Flag-core106 dimerization, 1536-well; AID 1899;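 active means inhibition above the mean of all tested compounds plus 3 SD, set per screening campaign, cut at about 45% in these data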
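Assay system: Tagged HCV core106 pair (GST and Flag) | Buffer or medium: KF-containing HEPES buffer, pH 7.45, DTT, CHAPS, BSA | Also added: Eu donor and XL665 acceptor anti-tag antibodies | Dosing: One concentration, 5 µM, in 0.5% DMSO | Timing: 4 h at 22.5 °C | Technique: TR-FRET 671 and 617 nm emission | Repeats: Singlicate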
DAGLB inhibitor = diacylglycerol lipase beta (human) inhibition; Q8NCG7; HEK293T DAGLB membrane lysate, EnzChek fluorogenic substrate; inhibition, % at 5.17 µM; actives 0.059% (n = 340,000); AID 504411; in the data active means inhibition above about 34%
Target sequence (Q8NCG7 whole entry, looked up): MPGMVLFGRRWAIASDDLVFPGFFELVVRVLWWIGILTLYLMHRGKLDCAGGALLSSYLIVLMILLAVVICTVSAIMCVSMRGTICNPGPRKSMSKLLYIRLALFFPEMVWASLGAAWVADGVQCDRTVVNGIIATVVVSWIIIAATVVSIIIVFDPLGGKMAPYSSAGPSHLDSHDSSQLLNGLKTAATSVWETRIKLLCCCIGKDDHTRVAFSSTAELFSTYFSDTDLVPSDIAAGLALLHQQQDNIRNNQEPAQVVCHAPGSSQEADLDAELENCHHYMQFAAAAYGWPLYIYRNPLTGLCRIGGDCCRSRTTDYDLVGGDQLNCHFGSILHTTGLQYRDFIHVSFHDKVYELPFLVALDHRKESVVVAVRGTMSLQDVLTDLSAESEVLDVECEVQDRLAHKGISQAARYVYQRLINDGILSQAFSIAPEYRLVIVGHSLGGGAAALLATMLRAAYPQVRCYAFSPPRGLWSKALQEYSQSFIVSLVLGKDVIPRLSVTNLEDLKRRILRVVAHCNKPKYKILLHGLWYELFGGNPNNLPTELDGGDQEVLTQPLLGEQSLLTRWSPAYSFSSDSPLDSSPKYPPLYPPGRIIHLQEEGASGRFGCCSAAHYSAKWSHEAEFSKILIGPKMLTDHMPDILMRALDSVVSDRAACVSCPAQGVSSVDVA
NR2E3 ag-2 = agonists of human nuclear receptor NR2E3; GST-NR2E3/biotin-RetCOR TR-FRET, 1536-well; inhibition of corepressor binding, % at 4.78 µM; actives 0.12% (n = 320,000); AID 2300;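 active means percent inhibition above the cutoff of mean plus 3 SD of all tested compounds, set per screening campaign, cut at about 20% in these data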
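System: GST-tagged NR2E3 plus biotinylated RetCOR corepressor; Amount: 1.35 nM GST-tagged NR2E3 final; Dosing: single nominal compound dose of 4.8 µM; Schedule: 5 h incubation at 4 °C; Technique: TR-FRET with europium anti-GST and streptavidin-D2, 340 nm excitation; Controls: biotin wells as high control, 0.6% DMSO wells as low control.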
MT1-MMP act val = MT1-MMP (human) activation inhibition, single-concentration validation. HT1080 RFP-PRO-GFP cells, GFP and RFP fluorescence ratio, overnight. shares compounds with MT1-MMP act inh. inhibition, % at 20 µM. AID 652235. actives 10% (n = 200);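 active means inhibition of at least 50% in the primary cell screen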
A number is an active result; . = inactive; / = no result shown.

SMILES | NR2E3 ag-1 | Vif inh | MT1-MMP act inh | core dimer inh | DAGLB inhibitor | NR2E3 ag-2 | MT1-MMP act val
O=[N+]([O-])c1ccc(N=Nc2ccc(O)cc2O)cc1 | . | . | . | . | . | . | /
O=S(=O)(O)c1cc(Cl)cc(N=Nc2ccc(O)cc2O)c1O | . | . | 62 | / | . | / | .
Nc1cccc2[nH]c(C(F)(F)F)nc12 | . | . | 51 | . | . | . | .
CC(C)Cn1c(N)c(C(=O)CSc2ccccc2)c(=O)n(C)c1=O | . | . | . | . | . | . | /
CN(C)c1ccc(N=Cc2nc(-c3ccccc3)oc2O)cc1 | . | . | . | . | . | . | /
Nc1ccc(N2CCN(C(=O)c3cccs3)CC2)cc1 | . | . | 33 | . | . | . | .
Cc1cc2cc(CN3C(=O)c4ccccc4C3=O)ccc2n1C | . | . | 32 | . | . | . | .
Cc1cc(C(=O)NNC(=O)c2ccc(Cl)cc2)c2ccccc2n1 | . | . | . | / | . | . | /
Cc1cccc2c1NC1(CCCC1)CC2C (stereo unspecified) | . | . | 30 | . | / | . | .
COc1cc(CN2CCNC(=O)C2CC(=O)NC2CCCC2)cc(OC)c1 (stereo unspecified) | . | . | . | . | . | . | /
CN1C(=O)/C(=C2/C=Cc3ccccc3N2CCCS(=O)(=O)O)SC1=S | . | . | 42 | . | . | . | .
O=S(=O)(NCc1cccs1)c1ccc(Br)cc1 | . | / | . | . | . | . | /
COc1ccc(CNC(=O)C[C@@H]2C=C[C@@H](NS(=O)(=O)c3cccc(OC)c3)[C@@H](CO)O2)cc1 | / | / | . | / | / | / | /
Cc1ccc(C(=O)NNc2c3ccccc3nc3ccccc23)cc1 | . | . | 37 | . | . | . | .
Cc1ccc(N(CC(=O)NC(C)C)C(=O)CCC(=O)Nc2nccs2)c(C)c1 | . | . | . | . | . | . | /
COc1ccccc1NC(=O)CCN1C(=O)/C(=C\c2cc(OC)c(OC)c(OC)c2)SC1=S | . | . | 36 | . | . | . | .
O=C(NCCCCCCNC(=O)OCc1ccccc1)OCc1ccccc1 | . | . | . | / | . | / | /
CCn1c(=O)c(=O)[nH]c2cc(C(=O)NC3CCCc4ccccc43)ccc21 (stereo unspecified) | . | . | 31 | . | . | . | .
CCOc1cccc(-c2c(C(=O)N/N=C/c3cccs3)nnn2-c2nonc2N)c1 | . | . | . | . | . | . | /
O=C(NNc1c2ccccc2nc2ccccc12)c1ccc(Cl)cc1 | . | . | 40 | . | . | . | .
CCCS(=O)(=O)NC(=O)C1(C)CCCN(C(=O)c2cc(C)n(C(C)(C)C)n2)C1 (stereo unspecified) | . | . | . | / | / | / | /
CCCN1/C(=C2/SC(=S)N(CC)C2=O)C=Cc2ccccc21 | . | . | 40 | . | . | . | .
O=C(Cc1ccc([N+](=O)[O-])cc1)NNC(=O)c1cccs1 | . | . | . | . | . | . | /
CCCCN=c1scc(-c2ccc3c(c2)NC(=O)CO3)n1N=C1CCCC1 | . | . | . | . | . | . | /
Cc1ccc(OCC(=O)N2CCc3ccccc3C2)cc1 | . | . | . | . | . | . | /
SMILES | NR2E3 ag-1 | Vif inh | MT1-MMP act inh | core dimer inh | DAGLB inhibitor | NR2E3 ag-2 | MT1-MMP act val
CNc1ccccc1C(C)(C)c1cc(-c2cccc(Br)c2)no1 | . | . | 62 | . | . | . | 54
CC(C)(C)c1ccc(OCCNC(=O)c2ncn[nH]2)cc1 | . | . | 36 | . | . | . | .
CC(C)(C)NC(=O)CSc1nc2ccccc2n1-c1ccccc1 | . | . | . | . | . | . | /
COc1ccc(/C=N/N2CCN(Cc3ccc(C)cc3)CC2)cc1Br | . | . | . | . | . | . | /
COc1ccc(Nc2nc(N)c3ccccc3n2)c(OC)c1 | . | . | 39 | / | . | / | .
CCN1C(=O)/C(=C2/C=Cc3ccccc3N2CC)SC1=S | . | . | . | . | . | . | /
CCOC(=O)c1c2c3c(c(Cl)ccc3[nH]c1=O)C(=O)c1ccccc1-2 | . | . | 44 | / | / | / | .
CC1=C/C(=C(/c2cc(C)c(O)c(Br)c2)c2ccccc2S(=O)(=O)O)C=C(Br)C1=O | . | . | 63 | . | . | . | 50
N#C/C(=N\Nc1ccccc1)C(N)=S | . | . | . | . | . | . | /
Cc1ccc(C2CC(=O)Oc3cc(O)ccc32)cc1 (stereo unspecified) | . | . | 38 | . | . | . | .
Oc1ccc(N=Nc2cccc(C(F)(F)F)c2)cc1C=Nc1ccc(N2CCOCC2)cc1 | . | . | 45 | . | . | . | .
Nc1ccc(NC(=O)c2ccccc2)c2c1C(=O)c1ccccc1C2=O | . | . | 38 | . | . | . | .
COCCN(C(=O)COC(=O)C1(c2ccccc2)CC1)c1c(N)n(CC(C)C)c(=O)[nH]c1=O | . | . | . | . | . | . | /
CC1=NN(c2ccccc2)C(=O)/C1=C/C=C/C=C/N(C)C | . | . | 40 | . | . | . | .
CCn1c(C)c(C2=CCN(S(=O)(=O)c3ccc(C)cc3)CC2)c2ccccc21 | . | . | 31 | . | . | . | .
CN(C)c1ccc(N=Cc2cccn2C)cc1 | . | . | 39 | . | . | . | .
CCCCc1ccc(S(=O)(=O)NC(=O)C2(C)CCN2C(=O)CCc2cccs2)cc1 (stereo unspecified) | . | . | . | / | / | / | /
Oc1ccc(Nc2nc(-c3ccc4ccccc4c3)cs2)cc1 | . | . | . | . | . | . | /
Nc1ccc(N2CCN(C(=O)c3ccco3)CC2)cc1 | . | . | 43 | . | . | . | .
CCC[C@@H]1C=C(C(=O)OCC)[C@H](c2ccccc2)N1S(=O)(=O)c1ccc(C)cc1 | . | / | . | / | / | / | /
COc1cccc(C2=Nc3cccc4cccc(c34)N2)c1 | . | . | 37 | . | . | . | .
C[C@@H]1CN(C(=O)c2nc3ccc(Cl)cn3c2CN(C)CCc2cnn(C)c2)C[C@H](C)O1 | . | . | . | . | . | . | /
COc1ccccc1NC(=O)c1ccc(S(=O)(=O)N(C)c2ccccc2OC)cc1 | . | . | 35 | / | . | / | .
COc1ccc(C#Cc2cnc3c(c2)C(=O)N([C@@H](C)CO)C[C@@H](C)[C@@H](CN(C)CC2CCOCC2)O3)cc1 | . | . | . | / | . | / | /
CCOc1ccc(N2CC(=O)SC2=S)cc1 | . | . | 37 | . | . | . | .
COc1ccc2nc(N3C(=O)CNC3=S)sc2c1 | . | . | . | . | . | . | /
O=C1CC(c2ccccc2)c2cc(O)ccc2O1 (stereo unspecified) | . | . | . | . | . | . | /
